Consider 21 compounds from ChEMBL document CHEMBL5154906, “Design of a Potent, Selective, and Brain-Penetrant Inhibitor of Wnt-Deactivating Enzyme Notum by Optimization of a Crystallographic Fragment Hit” (J Med Chem, 2022).

Data set [1] concerns the target T1, Palmitoleoyl-protein carboxylesterase NOTUM (Homo sapiens, UniProt Q6P988, C330S). The experiment in a line: Inhibition of human Notum (S81 to T451 residues) Cys330Ser mutant expressed in HEK293S cells using OPTS as substrate incubated for 40 mins by fluorescence based assay.
Data set [2] in a line: Metabolic stability in human liver microsomes assessed as intrinsic clearance. It counts as ADME, Microsome. Particulars: read-out: CLH; call rule not given here. In general terms: Liver microsomes are vesicles of endoplasmic reticulum, rich in cytochrome P450 enzymes.
Data set [3] in a line: Metabolic stability in mouse liver microsomes assessed as intrinsic clearance. It is filed as ADME, Microsome. Particulars: read-out: CLH.
The nature of data set [4]: Metabolic stability in mouse hepatocyte assessed as intrinsic clearance measured per 10^6 cells. Particulars: hepatocytes, read-out: CLH. It is filed as ADME, cell-based.
For data set [5], the target named is T1, Palmitoleoyl-protein carboxylesterase NOTUM. The data set is described as follows: Inhibition of human Notum (S81 to T451 residues) Cys330Ser mutant expressed in HEK293S cells at 100 uM using OPTS as substrate incubated for 40 mins by fluorescence based assay relative to control. It is filed as cell-based. The procedure, abridged: (§1)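 Recombinant human Notum (81–451, Cys330Ser) was the enzyme and OPTS the carboxylesterase substrate. Values are percent inhibition at a single concentration, 10 μM or 100 μM.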

A short description of data set [6]: Drug uptake in mouse assessed as plasma concentration at 30 mg/kg, po administered twice daily for 7 days. It counts as ADME, organism-based. Particulars: in vivo, 168 h, time 7 day. The method in brief: (§2)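 Mice received 30 mg/kg orally twice daily, at T = 0 and 9 h, in formulation A (DMSO 2% v/v + 10% v/v Solutol in 1× PBS, 98% v/v). Plasma and brain drug concentrations were followed over time.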

Data set [7] is described as follows: Drug uptake in mouse assessed as brain concentration at 30 mg/kg, po administered twice daily for 7 days. It counts as ADME, organism-based. To be noted: in vivo, 168 h, time 7 day. The procedure, abridged:
as §2

The target of data set [8] is Glycogen synthase kinase-3 (Homo sapiens) (UniProt P49840+P49841). The experiment in a line: Inhibition of GSK3 (unknown origin) at 10 uM relative to control. It counts as protein assay.
A further data set in a line: in vivo. Particulars: Sprague-Dawley, rat, brain, po, 10 mg/kg.
A short description of data set [9]: Toxicity in wild type mouse at 30 mg/kg, po administered twice daily for 7 days. Particulars: in vivo, 168 h.
Data set [10] has as its target Casein kinase I isoform alpha (Homo sapiens) (UniProt P48729). The data set is described as follows: Inhibition of CK1 (unknown origin) at 10 uM relative to control.
The nature of data set [11]: Metabolic stability in rat liver microsomes assessed as intrinsic clearance. It counts as ADME, Microsome. Particulars: read-out: CLH.
Data set [12] is described as follows: Toxicity in aged APP/PS1 mouse at 30 mg/kg, po administered twice daily for 7 days. To be noted: in vivo, 168 h.
Data set [13] in a line: Metabolic stability in dog liver microsomes assessed as intrinsic clearance. It is filed as ADME, Canis lupus familiaris, Microsome. To be noted: read-out: CLH.
Data set [14] concerns the target T1, Palmitoleoyl-protein carboxylesterase NOTUM. The data set is described as follows: Inhibition of human Notum (S81 to T451 residues) Cys330Ser mutant expressed in HEK293S cells at 10 uM using OPTS as substrate incubated for 40 mins by fluorescence based assay relative to control. It counts as cell-based. The method in brief: as §1
Data set [15] is described as follows: Efflux ratio of apparent permeability from basolateral to apical side over apical to basolateral side in MDCK-MDR1 cells. Particulars: dog.

Structures are written as SMILES.

T1 sequence (Q6P988 20-496 C330S limits assumed): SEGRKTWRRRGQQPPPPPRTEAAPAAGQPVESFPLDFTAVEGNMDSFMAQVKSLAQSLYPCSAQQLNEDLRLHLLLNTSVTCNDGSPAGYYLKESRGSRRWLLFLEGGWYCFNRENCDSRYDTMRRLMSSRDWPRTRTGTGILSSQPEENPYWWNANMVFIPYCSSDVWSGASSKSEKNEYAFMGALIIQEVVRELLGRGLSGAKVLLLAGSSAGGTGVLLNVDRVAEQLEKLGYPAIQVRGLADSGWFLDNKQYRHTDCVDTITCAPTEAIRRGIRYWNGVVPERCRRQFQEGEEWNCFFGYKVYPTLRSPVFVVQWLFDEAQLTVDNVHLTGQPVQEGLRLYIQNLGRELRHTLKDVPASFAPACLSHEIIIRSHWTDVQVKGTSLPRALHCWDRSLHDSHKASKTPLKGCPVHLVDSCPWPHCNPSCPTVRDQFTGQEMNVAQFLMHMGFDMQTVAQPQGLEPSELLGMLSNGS
Glycogen synthase kinase-3 (Homo sapiens), sequence (P49840 whole entry, looked up): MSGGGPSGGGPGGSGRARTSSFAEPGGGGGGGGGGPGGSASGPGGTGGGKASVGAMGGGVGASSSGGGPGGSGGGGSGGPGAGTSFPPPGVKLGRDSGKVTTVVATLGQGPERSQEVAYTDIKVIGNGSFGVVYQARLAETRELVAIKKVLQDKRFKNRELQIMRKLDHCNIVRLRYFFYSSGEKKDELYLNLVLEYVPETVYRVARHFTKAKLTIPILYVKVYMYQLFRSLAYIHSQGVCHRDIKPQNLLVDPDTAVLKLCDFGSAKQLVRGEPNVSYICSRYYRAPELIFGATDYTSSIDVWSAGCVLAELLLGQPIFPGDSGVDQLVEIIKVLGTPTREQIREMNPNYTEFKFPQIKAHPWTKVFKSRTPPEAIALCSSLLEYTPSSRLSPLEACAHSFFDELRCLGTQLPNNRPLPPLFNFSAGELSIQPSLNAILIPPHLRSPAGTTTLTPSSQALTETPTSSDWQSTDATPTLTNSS
Glycogen synthase kinase-3 (Homo sapiens), sequence (P49841 whole entry, looked up): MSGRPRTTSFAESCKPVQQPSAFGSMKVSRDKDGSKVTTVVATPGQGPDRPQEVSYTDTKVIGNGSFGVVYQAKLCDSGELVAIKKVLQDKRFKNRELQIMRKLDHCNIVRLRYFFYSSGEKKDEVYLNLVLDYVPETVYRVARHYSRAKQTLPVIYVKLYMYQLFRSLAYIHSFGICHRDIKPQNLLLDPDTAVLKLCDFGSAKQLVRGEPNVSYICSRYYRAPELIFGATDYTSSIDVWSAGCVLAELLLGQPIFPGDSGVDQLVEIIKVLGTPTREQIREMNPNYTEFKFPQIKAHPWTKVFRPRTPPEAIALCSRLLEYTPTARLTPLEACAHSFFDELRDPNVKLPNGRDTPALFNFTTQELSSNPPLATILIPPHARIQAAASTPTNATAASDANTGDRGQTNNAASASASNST
Casein kinase I isoform alpha (Homo sapiens), sequence (P48729 2-337 limits assumed): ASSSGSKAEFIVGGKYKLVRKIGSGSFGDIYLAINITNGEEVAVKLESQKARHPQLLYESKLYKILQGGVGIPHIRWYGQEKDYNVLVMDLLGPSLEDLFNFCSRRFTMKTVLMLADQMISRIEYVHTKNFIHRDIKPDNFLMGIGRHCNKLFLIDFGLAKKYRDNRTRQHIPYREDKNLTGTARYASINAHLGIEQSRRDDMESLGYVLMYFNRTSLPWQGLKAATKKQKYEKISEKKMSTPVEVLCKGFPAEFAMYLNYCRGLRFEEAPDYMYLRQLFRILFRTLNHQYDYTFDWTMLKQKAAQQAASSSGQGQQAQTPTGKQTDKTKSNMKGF

Take `OCc1cn(-c2cccc(Cl)c2)nn1`: half-maximal inhibition in data set [1] (IC50) required 6.3 µM.
Consider `OCc1cn(-c2ccccc2Cl)nn1`, for which the IC50 (as a rule, the concentration at which inhibition is half-maximal) in [1] was determined as 32 µM.
For the compound `OCc1cn(-c2ccc(C(F)(F)F)c(Cl)c2)nn1`, the IC50 in data set [1] is 1 µM.
`OCc1cn(-c2cc(Cl)cc(Cl)c2)nn1` came in with an IC50 in data set [1] of 2.4 µM.
As for `OCc1cn(-c2ccc(Cl)c(C(F)(F)F)c2)nn1`, in data set [1], the IC50 came to 0.065 µM.
In data set [1], `OCc1cn(-c2cc(Cl)ccc2Cl)nn1` gave an IC50 of 23 µM.
In [1], `OCc1cn(-c2ccc(Cl)c(Cl)c2)nn1` came in with an IC50 of 0.5 µM. The microsomal CLint in [2] worked out at 12 µL/min/mg.
On to `OCc1cn(-c2ccc(C(F)(F)F)cc2)nn1`, for which, in data set [1], it took 8.8 µM to reach half-maximal inhibition (IC50).
Same read-out and setting: the value for `OCc1cn(-c2cccc(Cl)c2Cl)nn1` was 5.1 µM; that for `Cc1ccc(-n2cc(CO)nn2)cc1C` was 0.73 µM.
As for `OCc1cn(-c2ccc(Cl)c(C(F)(F)F)c2Cl)nn1`, the microsomal CLint in data set [2] came to 1.7 µL/min/mg; in data set [3] it was 6.7 µL/min/mg. Further, in data set [4], the hepatocyte CLint is 48 µL/min/1e6 cells.
Take `OCc1cn(-c2ccc3c(c2)OCO3)nn1`: the IC50 in data set [1] came out at 28 µM.
Still for that read-out and setting: the value for `OCc1cn(-c2ccccc2F)nn1` was 64 µM.
Regarding `OCc1cn(-c2ccc(F)cc2)nn1`, the inhibition (in general, the relative decrease from the control value, in per cent) at 100 µM in [5] amounted to 40%.
For the compound `FC(F)(F)c1c(Cl)ccc(-n2ccnn2)c1Cl`, in [6], the Cp result is reported as “Active”. The Ct entry in data set [7] was “Active”. In addition, the inhibition in [8] and in data set [10] was below 50% each time. Also, the AUC(0-inf) (usually the area under the concentration-time curve extrapolated to infinity) in “in vivo” turned out to be 46100 ng·h/mL. The microsomal CLint is 1.5 µL/min/mg in [2], 3.2 µL/min/mg in [3], below 9.6 µL/min/mg in data set [11] and 10.8 µL/min/mg in [13]. Also, the Activity result in [9] and in data set [12] was “Non-Toxic” each time. In addition, in [4], the hepatocyte CLint was determined as 19.4 µL/min/1e6 cells.
On to `[2H]c1nnn(-c2ccc(Cl)c(C(F)(F)F)c2Cl)c1[2H]`, for which, in [3], the microsomal CLint was found to be 5.4 µL/min/mg.
Compound `Cc1cccc(-n2cc(CO)nn2)c1` registered an inhibition at 10 µM in data set [14] of 40%.
Consider `OCc1cn(-c2ccc(Cl)cc2Cl)nn1`, for which 5.6 µM corresponded to half-maximal inhibition in data set [1] (IC50).
Same read-out and setting: in the case of `OCc1cn(-c2ccc3c(c2)OCCO3)nn1` it was 32 µM.
Regarding `FC(F)(F)c1c(Cl)cnc(-n2ccnn2)c1Cl`, in [15], the Ratio was 2.5.
`OCc1cn(-c2cccc(C(F)(F)F)c2)nn1`: the midpoint of inhibition in data set [1], the IC50, lay at 2.3 µM.
